Experimental data from PubChem BioAssay.
Calls of active or inactive are those of the source.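 Rule for the calls, unless noted: active = inhibition of the reporter signal at or above 50%; inactive = inhibition below 50%.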

Assays:
[1] = inhibitors of TNFa-induced NFkB p65 translocation, primary screen, imaging, HUVEC, MLSMR starter and 10KST1 sets (AID 438;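 active = inhibition above 20% together with a positive visual image hit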;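 note: compound added about 3h40 before a 20 min TNFalpha stimulation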;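 for inhibition: signal is the nuclear over cytoplasmic p65 intensity ratio per well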); settings: HUVEC TNFa-induced p65 nuclear translocation; cell count: measured here: nuclei count (cytotoxicity indicator), at 2.08 µM; inhibition: at 2 µM, stronger effect = higher value, 0% TNFa-plus-vehicle, 100% no-TNFa wells
[2] = reduction of polyQ htt aggregates in cells – imaging, exon1htt(103Q)mCFP cells, high-content imaging, primary screen (AID 483;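 active = visual image review flags a hit and inhibition of aggregation exceeds 20%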;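 note: compound exposure lasted 3 days before fixation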;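 for nuclei count: percent of the per-plate median nuclei count of sample wells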); settings: exon1htt(103Q)mCFP cell line, aggregate imaging, at 2 µM; inhibition of aggregation: stronger effect = higher value; nuclei count: measured here: cell count, toxicity
[3] = endothelial E-selectin expression blockers – imaging, HUVEC, immunofluorescence, MLSMR starter and 10KST1 sets, primary screen (AID 487;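 active = visually confirmed hit in the image check and inhibition above 20%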;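 for inhibition: signal is fraction of cell area covered by stained E-selectin grains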;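 for nuclei count: 100% = median nuclei count of all wells on the same plate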); settings: HUVEC TNFalpha-induced E-selectin immunofluorescence imaging, at 2 µM; inhibition: stronger effect = higher value; nuclei count: measured here: cell number, toxicity
[4] = biological target: Voltage-gated potassium channel subunit beta-2 (Rattus norvegicus) (UniProt P62483); assay: inhibitors of rat Kvbeta2 reductase activity – biochemical, NADPH fluorescence, primary screen (AID 622;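 active = fluorescence slope higher than the sample average by over 3 SD, cut at about -0.22 in these data, passing the limit was not always enough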;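 note: slope of raw intensity against log time taken from 70 to 1610 s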); settings: recombinant KvBeta, 4-cyanobenzaldehyde reduction, at 10 µM, stronger effect = higher value
[5] = biological target: Voltage-gated potassium channel subunit beta-2 (Rattus norvegicus) (UniProt P62483); assay: enhancers of rat Kvbeta2 NADPH turnover – biochemical, NADPH fluorescence, primary screen (AID 623;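 active = NADPH fluorescence slope more negative than the mean of all samples by about 3 SD, 99.7% confidence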;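 note: fluorescence intensity change per second fitted from 20 to 320 s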); settings: Recombinant KvBeta, NADPH fluorescence decrease slope, 10 min; at 10 µM; stronger effect = lower value
[6] = biological target: Muscarinic acetylcholine receptor M4 (Homo sapiens) (UniProt P08173); assay: M4-linked GIRK flux change, two-sided – cell-based, HEK293 M4/GIRK, thallium flux, BTC-AM, M4 allosteric agonist project, primary screen (AID 625;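 active = fluorescence slope after compound addition differing from the mean of all tested samples at 99.7% confidence, mostly higher but some lower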;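 note: thallium influx through GIRK channels coupled to M4 in HEK293 cells with BTC-AM dye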); settings: at 10 µM, actives lie on both sides
How it was run: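 System: HEK293 cells with M4 receptor and GIRK channels | Incubation: Cells overnight at 37 °C, BTC-AM loading 1 h, reads 2 min total | Technique: Kinetic BTC-AM fluorescence sampled at 1 Hz, 10 s pre-addition baseline | Measure: Post-addition slope, 15–24 s, of baseline-normalized fluorescence | Control set: Carbachol positive, DMSO negative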

[7] = blockers of RIG-like receptor reporter activation – cell-based, Sendai virus stimulus, luciferase, 10K MLSCN set, TLR/RLR signaling modifier project, primary screen (AID 602276;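 active = inhibition at or above 50% at 10 µM; inactive = inhibition below 50%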;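 note: firefly luciferase from ISG56 promoter only with Renilla not read in this screen; 0% = Sendai virus plus DMSO and 100% = medium plus DMSO without virus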); settings: HEK293 RL24 IRF3 luciferase reporter, at 10 µM, stronger effect = higher value
[8] = TLR3 IRF3 reporter activation blockers – cell-based, poly I:C stimulus, luciferase, 10K MLSCN set, primary screen (AID 602277); settings: HEK293-TLR3 RL24 IRF3 luciferase reporter, at 10 µM, stronger effect = higher value

Chain of Voltage-gated potassium channel subunit beta-2 (Rattus norvegicus) (P62483 whole entry, looked up): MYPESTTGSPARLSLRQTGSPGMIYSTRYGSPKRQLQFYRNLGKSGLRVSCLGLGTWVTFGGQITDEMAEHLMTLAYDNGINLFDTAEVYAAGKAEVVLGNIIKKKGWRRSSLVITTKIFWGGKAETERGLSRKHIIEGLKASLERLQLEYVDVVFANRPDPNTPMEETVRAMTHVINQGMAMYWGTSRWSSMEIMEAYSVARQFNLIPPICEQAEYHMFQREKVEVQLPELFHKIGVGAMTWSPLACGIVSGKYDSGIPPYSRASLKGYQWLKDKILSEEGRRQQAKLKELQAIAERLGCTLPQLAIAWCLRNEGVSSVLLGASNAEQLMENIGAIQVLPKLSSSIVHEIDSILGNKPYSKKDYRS
Chain of Muscarinic acetylcholine receptor M4 (Homo sapiens) (P08173 whole entry, looked up): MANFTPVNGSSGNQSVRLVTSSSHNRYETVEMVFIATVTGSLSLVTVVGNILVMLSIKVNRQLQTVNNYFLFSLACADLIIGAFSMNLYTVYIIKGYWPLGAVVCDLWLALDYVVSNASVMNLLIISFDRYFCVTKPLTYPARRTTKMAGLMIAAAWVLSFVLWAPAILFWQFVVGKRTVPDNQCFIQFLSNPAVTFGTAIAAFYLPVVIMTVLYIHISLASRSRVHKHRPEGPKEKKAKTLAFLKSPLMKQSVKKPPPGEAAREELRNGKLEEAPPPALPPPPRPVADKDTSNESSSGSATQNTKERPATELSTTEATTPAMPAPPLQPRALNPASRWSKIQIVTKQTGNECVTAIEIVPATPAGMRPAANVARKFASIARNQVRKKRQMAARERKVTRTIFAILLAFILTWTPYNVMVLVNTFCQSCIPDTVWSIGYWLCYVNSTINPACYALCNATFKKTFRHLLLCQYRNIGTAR

Row | SMILES | cell count [1] | inhibition [1] | inhibition of aggregation [2] | nuclei count [2] | inhibition [3] | nuclei count [3] | fluorescence slope [4] | NADPH fluorescence slope [5] | fluorescence slope [6] | inhibition [7] | inhibition [8]
1 | O=C(CSc1ncnc2ccccc12)N1CCN(c2ccccc2)CC1 | 567 | -10.9% (inactive) | 10.5% (inactive) | 99.4% | 9.1% (inactive) | 108% | -0.47 (inactive) | 3.6e-05 (inactive) | 0.00572 (inactive) | 1.94% (inactive) | 15.7% (inactive)
2 | Cc1ccc(NC2=NC(c3ccccc3)n3c(nc(C)cc3=O)N2)cc1 (stereo not drawn) | 568 | -5.6% (inactive) | -4.2% (inactive) | 89.6% | -13% (inactive) | 90.9% | -0.529 (inactive) | 3.4e-05 (inactive) | 0.00472 (inactive) | 14.2% (inactive) | 19.7% (inactive)
3 | COC(=O)c1ccccc1NC(=O)CSc1nnnn1C1CCCCC1 | 309 | -3.7% (inactive) | -19.4% (inactive) | 108% | -39.4% (inactive) | 81.2% | -0.545 (inactive) | -3.8e-05 (inactive) | 0.00503 (inactive) | 3.68% (inactive) | 20.1% (inactive)
4 | COC(=O)c1ccc(CSc2ncnc3c2nnn3-c2ccc(OC)cc2)o1 | 444 | 3.3% (inactive) | -13.1% (inactive) | 95% | -43.8% (inactive) | 113% | -0.577 (inactive) | -2.7e-05 (inactive) | 0.00411 (inactive) | 1.55% (inactive) | -32.3% (inactive)
5 | COCn1c(COc2ccccc2)nc2ccccc21 | 478 | 9.6% (inactive) | -10.6% (inactive) | 114% | 29% (inactive) | 123% | -0.248 (inactive) | -1.5e-05 (inactive) | 0.00599 (inactive) | -20.6% (inactive) | -112% (inactive)
6 | CC(c1nnc(SCC(=O)Nc2sccc2C#N)n1-c1ccc(Cl)cc1)N(C)C (stereo not drawn) | 539 | -20.1% (inactive) | 2% (inactive) | 101% | -28.9% (inactive) | 143% | -0.463 (inactive) | -2.7e-05 (inactive) | 0.00514 (inactive) | 17.6% (inactive) | 25.1% (inactive)
7 | Cc1ccc(C(=O)CSc2nnc(-c3cccnc3)n2N)cc1 | 614 | -20.3% (inactive) | -15.4% (inactive) | 89.2% | 5.4% (inactive) | 95.7% | -0.534 (inactive) | -5.6e-05 (inactive) | 0.00446 (inactive) | -0.185% (inactive) | 51.1% (active)
8 | COc1cc(-c2nc(-c3cccc(C(F)(F)F)c3)no2)cc(OC)c1OC | 413 | 5.3% (inactive) | 3.5% (inactive) | 102% | -78.2% (inactive) | 109% | -0.554 (inactive) | -5.5e-05 (inactive) | 0.00715 (inactive) | 3.75% (inactive) | -10.8% (inactive)
9 | Cc1cc(-c2nc3ncccc3o2)ccc1N | 306 | -8.9% (inactive) | 23.3% (inactive) | 102% | -35.5% (inactive) | 99.8% | -0.0237 (inactive) | 9.6e-08 (inactive) | 0.00386 (inactive) | -34.7% (inactive) | -101% (inactive)
10 | Cc1nc(NCc2ccccn2)c2ccccc2n1 | 416 | -13.6% (inactive) | 13% (inactive) | 69.7% | -49.1% (inactive) | 121% | -0.572 (inactive) | -4.7e-05 (inactive) | 0.00634 (inactive) | 4.35% (inactive) | -44.1% (inactive)
11 | O=C(COC(=O)c1ccco1)NCc1cccs1 | 516 | -13% (inactive) | -4.6% (inactive) | 93.5% | 7.8% (inactive) | 88.2% | -0.534 (inactive) | -5.7e-05 (inactive) | 0.0055 (inactive) | 5.62% (inactive) | 5.96% (inactive)
12 | CCC(=O)N1CCCc2cc(S(=O)(=O)N3CCCc4ccccc43)ccc21 | 684 | 2.1% (inactive) | -1.8% (inactive) | 100% | -142% (inactive) | 125% | -0.552 (inactive) | 3.3e-05 (inactive) | 0.00501 (inactive) | 20% (inactive) | 34% (inactive)
13 | O=C1CCCc2c1cc(C(=O)NCc1ccco1)c(=O)n2-c1ccc(Cl)cc1 | 220 | 0.8% (inactive) | 5.3% (inactive) | 91.5% | 37.1% (inactive) | 80% | -0.52 (inactive) | -5.7e-05 (inactive) | 0.0047 (inactive) | 10.8% (inactive) | 3.62% (inactive)
14 | CCCc1nc2ccccc2c(=O)n1NC(=O)c1c(O)c2cccc3c2n(c1=O)CCC3 | 554 | -15.1% (inactive) | -12.2% (inactive) | 92% | -150% (inactive) | 120% | -0.391 (inactive) | -0.000105 (inactive) | 0.00863 (inactive) | 7.44% (inactive) | 6.93% (inactive)
15 | CCCCc1ccc(NC(=O)N[C@H](C(=O)O)C(C)CC)cc1 (stereo partly drawn) | 610 | -13.3% (inactive) | -22.8% (inactive) | 109% | -22.1% (inactive) | 118% | -0.446 (inactive) | -3.7e-05 (inactive) | 0.00522 (inactive) | 4.79% (inactive) | 14.4% (inactive)
16 | COc1ccc(-c2cc(C(F)(F)F)nc(SCCC(=O)N3CCOCC3)n2)cc1 | 506 | -6.7% (inactive) | -23.3% (inactive) | 83.6% | -59.7% (inactive) | 133% | -0.596 (inactive) | -1.1e-06 (inactive) | 0.00462 (inactive) | 16.4% (inactive) | -4.79% (inactive)
17 | CC(=O)c1c(C)nc(C)nc1NC(=O)Cc1ccccc1 | 234 | -4.4% (inactive) | 37.5% (inactive) | 79.9% | 2.9% (inactive) | 84.4% | -0.566 (inactive) | -4.2e-05 (inactive) | 0.00735 (inactive) | 12.7% (inactive) | 20.5% (inactive)
18 | CCC(=O)n1nc(-c2ccco2)nc1N | 594 | -0.5% (inactive) | -13.1% (inactive) | 104% | -153% (inactive) | 114% | -0.486 (inactive) | -4.1e-05 (inactive) | 0.00538 (inactive) | 14.3% (inactive) | 15.1% (inactive)
19 | Cc1cccc(NC(=O)CCn2ccnc2C)c1 | 628 | 1.2% (inactive) | -6.6% (inactive) | 96.8% | -65.9% (inactive) | 93% | -0.574 (inactive) | -5e-05 (inactive) | 0.00688 (inactive) | 10.5% (inactive) | 8.13% (inactive)
20 | O=C(NCCN1CCOCC1)C1CC(=O)N(c2ccc(F)c(Cl)c2)C1 (stereo not drawn) | 353 | -4.7% (inactive) | 21.8% (inactive) | 76.2% | -63.7% (inactive) | 120% | -0.554 (inactive) | -3.9e-05 (inactive) | 0.00645 (inactive) | 10.9% (inactive) | 10.3% (inactive)
21 | CC(C)Cn1cc(C(=O)NCC2CCCO2)c2c3ccccc3n(C)c2c1=O (stereo not drawn) | 267 | 11.4% (inactive) | 3.2% (inactive) | 79.8% | -24.4% (inactive) | 107% | -0.523 (inactive) | -3.1e-05 (inactive) | 0.00592 (inactive) | 13.7% (inactive) | 18.7% (inactive)
22 | O=C(Nc1cccnc1)Nc1ccc2c(c1)OCO2 | 420 | 0.8% (inactive) | -14.9% (inactive) | 121% | 6% (inactive) | 51.1% | -0.418 (inactive) | 6.4e-06 (inactive) | 0.00717 (inactive) | -19.2% (inactive) | -53.4% (inactive)
23 | CCc1nc(SCC(=O)Nc2nccs2)c2oc3ccccc3c2n1 | 347 | 4% (inactive) | 12.5% (inactive) | 104% | -14.6% (inactive) | 116% | -0.283 (inactive) | -2.5e-06 (inactive) | 0.00667 (inactive) | 1.9% (inactive) | -8.08% (inactive)
24 | CCOc1cc(C(=O)N2CCN(c3ccccc3)CC2)cc(OCC)c1OCC | 284 | 14.5% (inactive) | 39.7% (active) | 88.2% | 11.1% (inactive) | 90.3% | -0.559 (inactive) | -2.8e-05 (inactive) | 0.00369 (inactive) | 12.4% (inactive) | 15.3% (inactive)
25 | COc1ccc(C)cc1-n1nnnc1SCC(=O)NC(=O)NCc1ccco1 | 180 | -9.6% (inactive) | 25% (inactive) | 65.2% | 8.9% (inactive) | 90.6% | -0.57 (inactive) | -1.3e-05 (inactive) | 0.00596 (inactive) | 16.7% (inactive) | 16% (inactive)
26 | Cc1ccc(-c2nnc3ccc(SCC(=O)NCc4ccco4)nn23)cc1 | 421 | 0.7% (inactive) | 0.7% (inactive) | 117% | 17.1% (inactive) | 99.7% | -0.234 (inactive) | -7.9e-06 (inactive) | 0.00584 (inactive) | 4.93% (inactive) | 7.2% (inactive)
27 | O=C1CC(c2ccco2)CC(O)=C1C=NCCN1CCNCC1 (stereo not drawn) | 315 | -8.1% (inactive) | -0.5% (inactive) | 114% | -35% (inactive) | 122% | -0.595 (inactive) | 9e-06 (inactive) | 0.00594 (inactive) | 22.6% (inactive) | 31.6% (inactive)
28 | Cc1ccc2c(COn3nnc4ccc(S(=O)(=O)N(C)C)cc43)cc(=O)oc2c1C | 702 | 5.3% (inactive) | 16.4% (inactive) | 96.2% | 30.2% (inactive) | 94.7% | -0.543 (inactive) | -6.4e-05 (inactive) | 0.00895 (inactive) | -1.62% (inactive) | 10.1% (inactive)
